Compound activity: PubChem, The Scripps Research Institute Molecular Screening Center
GPR7 antagonist – human neuropeptides B/W receptor 1 antagonism; P48145; GPR7-expressing cells, fluorescence antagonist assay; inhibition, % at 4.4 µM; hit rate 1.1% among 290,000; AID 1861; in the data active = inhibition above about 16%, passing the limit was not always enough;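 note: cells stimulated with the agonist NPW; 0% = agonist with vehicle and 100% = vehicle without agonist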
OX1R antag-1 – human HCRTR1 antagonism. CHO/OX1R cells, Fluo-8 calcium fluorescence, orexin A. inhibition, % at 5 µM. hit rate 0.43% among 330,000;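 active = inhibition above its plate's threshold, mean inhibition of all tested compounds on the plate plus 3 SD, cut at about 37% in these data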;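 note: 0% = orexin A challenge wells and 100% = SB-334867-A antagonist wells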
Target sequence (O43613 whole entry, looked up): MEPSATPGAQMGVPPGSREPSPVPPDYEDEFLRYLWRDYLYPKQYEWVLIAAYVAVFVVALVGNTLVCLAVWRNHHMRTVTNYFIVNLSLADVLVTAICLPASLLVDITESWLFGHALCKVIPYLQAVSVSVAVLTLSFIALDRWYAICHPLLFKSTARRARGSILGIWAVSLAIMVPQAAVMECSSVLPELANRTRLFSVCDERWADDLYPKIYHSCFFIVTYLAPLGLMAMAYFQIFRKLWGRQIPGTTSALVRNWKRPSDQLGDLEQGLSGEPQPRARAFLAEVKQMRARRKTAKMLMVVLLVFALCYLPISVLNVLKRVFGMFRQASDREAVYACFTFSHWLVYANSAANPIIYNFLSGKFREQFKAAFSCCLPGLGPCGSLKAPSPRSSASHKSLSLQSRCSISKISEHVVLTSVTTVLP
TRPML3 ag – activates the human TRPML3 channel; HEK293 TRPML3-YFP, Fluo-8 calcium fluorescence; 100% = the carbachol control signal; activation, % at 3 µM; hit rate 0.29% among 220,000;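 active = activation above its plate's cutoff, the mean activation of the plate's test wells plus 3 SD, cut at about 12% in these data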;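 note: 0% = DMSO only wells and 100% = carbachol wells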
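Material: HEK293 cells stably carrying human TRPML3-YFP; compound dosing: single dose, 3 µM final nominal compound, 0.3% DMSO final; incubation: 1-h 37 °C dye load, 5-s basal, 120-s post-compound reads; technique: Fluo-8 intracellular calcium fluorescence, excitation 470-495 nm, emission 515-575 nm; read-out basis: percent activation from peak-to-basal fluorescence ratio, scaled between DMSO and carbachol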
CHO parental Ca – signal in parental CHO cells, OX1R antagonist counter-screen | parental CHO-K1, ATP-induced calcium, Fluo-8 fluorescence | inhibition, % at 5.6 µM | hit rate 0.63% among 330,000;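 active = inhibition above that plate's mean sample inhibition plus 3 SD, cut at about 26% in these data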;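 note: 0% = ATP-challenged DMSO wells and 100% = DMSO wells without ATP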
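Material: Parental CHO cells | Reagent: ATP | Compound dosing: Single nominal dose of 5.6 µM per compound | Detection: Intracellular calcium via Fluo-8 no-wash fluorescent dye | Read-out: % inhibition of ATP-induced calcium mobilization | Benchmarks: Low control ATP plus DMSO, high control DMSO only | Replicates: Singlicate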
TRPN1 ag – activates the zebrafish TRPN1 channel; HEK293 zebrafish TRPN1-YFP, Fluo-8 calcium fluorescence; 100% = response to 87 µM carbachol; activation, % at 3 µM; hit rate 0.18% among 220,000; AID 1424;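 active = activation above its plate's cutoff, the mean activation of test wells on that plate plus 3 SD, cut at about 19% in these data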;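 note: 0% = DMSO alone and 100% = 87 µM carbachol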
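Control set: carbachol 87 µM as high control, DMSO as low control; system: HEK293 stable line with zebrafish TRPN1-YFP; read-out: % activation versus carbachol response; detection: intracellular calcium fluorescence with Fluo-8; doses: single test compound dose, 3 µM nominal, 0.3% DMSO; schedule: dye 1 h 37 °C plus 30 min RT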
OX1R antag-2 – OX1R (human) antagonism. inhibition, % at 6.6 µM. OX1R-expressing cells, FRET antagonist read-out. O43613. AID 485270. hit rate 1.8% among 330,000; in the data active = inhibition mostly above about 38%, no sharp cut-off; inactive = mostly below about 40%;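 note: 0% = agonist challenge alone and 100% = reference antagonist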
GPR7 antag conf – human GPR7 antagonism, confirmation assay. hit rate 52% among 2,400. AID 1952. inhibition, % at 4.4 µM. GPR7-expressing cells, calcium fluorescence antagonist mode. shares compounds with GPR7 antagonist; in the data active = inhibition above about 24%;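 note: stimulated with the GPR7 agonist NPW; 0% = agonist plus vehicle and 100% = vehicle alone without agonist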
MCHR1 antagonist – MCHR1 (human) antagonism in GPR7 counter-screen. shares compounds with GPR7 antagonist. MCHR1-expressing cells, fluorescence antagonist assay. inhibition, % at 4.4 µM. hit rate 62% among 2,400. AID 2148; in the data active = inhibition above about 22%;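 note: 0% = vehicle with agonist and 100% = vehicle without agonist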
Starred values were filed as active, the others as inactive; . = not tested or not shown. This is a sample that favours compounds with a hit; in the whole collection about 3.2% have one here.

SMILES	GPR7 antagonist	OX1R antag-1	TRPML3 ag	CHO parental Ca	TRPN1 ag	OX1R antag-2	GPR7 antag conf	MCHR1 antagonist
CCCn1c2ccccc2c2cnn(CC(=O)NC3CCCCC3)c(=O)c21	-17	-28	.	-14	.	14	.	.
c1ccc(CNc2c3ccccc3nc3ccccc23)cc1	5	-23	.	-8	.	5	.	.
Cc1n[nH]c(C)c1S(=O)(=O)N1CCN(S(=O)(=O)c2ccccc2C#N)CC1	.	-3	.	-10	.	4	.	.
CCOC(=O)COc1c(Cl)cc(C2NC(=S)NC(c3ccccc3)=C2C(C)=O)cc1OC (stereo unspecified)	24*	-24	1	-10	2	25	28*	1
CCSc1nnc(-c2cccc(S(=O)(=O)N(C)C)c2)n1-c1cc(OC)ccc1OC	14	-33	-2	-14	-1	9	.	.
CCCN(CC(=O)Nc1ccc(F)c(F)c1F)CC(=O)Nc1c(Cl)cccc1Cl	22*	-16	1	-36	-1	10	25*	25*
CCCCNC1c2ccccc2C(=O)N1Cc1ccccc1 (stereo unspecified)	28*	-11	.	-11	.	-6	18	9
O=[N+]([O-])c1ccc(N2CCN(c3cccc(Cl)c3)CC2)nc1	51*	-9	.	-4	.	16	29*	70*
CN(c1ccc(C(=O)NC2CCCC2)cc1)S(=O)(=O)c1ccc(Cl)cc1	33*	-23	.	-6	.	18	24	16
N#Cc1ccccc1CSc1ccc(-c2nc3ccccc3[nH]2)cn1	31*	13	0	0	3	32	5	74*
O=C(COc1ccc(Cl)cc1)Nc1cc(NC(=O)COc2ccc(Cl)cc2)cc(C(=O)O)c1	-12	-10	.	-3	.	3	.	.
CC(SCC(=O)Nc1ccccc1)c1nc2ccccc2c(=O)[nH]1 (stereo unspecified)	-5	-11	.	-15	.	12	.	.
O=C(Oc1ccc2c(c1)OCO2)c1ccc(F)cc1Cl	22*	-24	-1	-16	-1	8	18	13
COC(=O)c1ccccc1C(=O)N(Cc1cccnc1)CC1CCCN(C2CCCCC2)C1 (stereo unspecified)	4	-26	.	-26	.	17	.	.
O=C(Nc1ccc(-n2nncc2-c2ccco2)cc1)c1ccc(F)cc1	22*	5	0	-14	-1	18	40*	73*
CCCCn1c(N)c(N(CC(C)C)C(=O)c2cccc(S(=O)(=O)N3CCCCCC3)c2)c(=O)[nH]c1=O	28*	-6	.	1	.	10	-6	4
CN(C)c1ccc(C2CNC(c3ccc(Cl)c([N+](=O)[O-])c3)c3[nH]c4ccccc4c32)cc1 (stereo unspecified)	-5	-16	0	-13	-1	31	.	.
CC(C)(C)c1ccc(C(=O)NNC(=O)CCC(=O)Nc2ccccc2)cc1	-6	-18	.	-8	.	-11	.	.
CCn1c2ccccc2c2cc(NC(=O)CNCc3ccccc3OC)ccc21	16	-20	.	-5	.	20	.	.
Nc1nonc1C(=O)NCCNCc1c(OCc2ccccc2F)ccc2ccccc12	28*	2	1	-5	-3	14	47*	69*
O=C(C1=C(O)C(=O)N(CCc2ccccc2)C1c1ccncc1)c1cc2ccccc2o1 (stereo unspecified)	-10	-17	-1	-10	-1	33	.	.
Cc1ccc(-c2nc3cc(Cl)ccc3o2)cc1	2	-10	1	-3	1	12	.	.
Cc1cccc2cc(CN(Cc3cccnc3)C(=S)NCCCN(C)C)c(=O)[nH]c12	2	-19	1	-15	0	-2	.	.
Cc1ccc(NC(=O)c2ccc(NCCN)c([N+](=O)[O-])c2)cc1Cl	8	-11	1	-3	-1	10	.	.
